AHR activator: AHR activators, primary screen, cell-based, luminescence, luciferase reporter, human; AID 2796, 2010; activation, % at 5 µM; AHR-responsive luciferase reporter cells; 320,000 compounds, 2.5% hits; in the data active means activation above about 47%;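 further: 0% = vehicle wells and 100% = reference agonist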
ABCB6 inh MLPCN: ABCB6 transporter inhibitors, primary screen, K562-ABCB6 cells, flow cytometry, MLPCN library. ATP-binding cassette sub-family B member 6 (Homo sapiens), Q9NP58. K562-ABCB6 porphyrin accumulation, 1 h; active compounds read low. fluorescence ratio to DMSO, % at 10 µM. 360,000 compounds, 0.19% hits. AID 602162, 2011;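 active means fluorescence ratio to DMSO below 75%, the collection mean minus 3 SD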;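 further: signal is porphyrin accumulated inside mitochondria; 100% equals median channel fluorescence of DMSO control wells; lower ratio means ABCB6 inhibition with less porphyrin fluorescence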
FXN GAA850 act: FXN promoter activators, primary screen, cell-based, luciferase luminescence, HEK293 lucGAA850 | HEK293 lucGAA850 FXN promoter luciferase reporter, 24 h; percent of 10 µM SAHA response | activation, % at 6 µM | 360,000 compounds, 0.56% hits | AID 540364, 2011;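 active means activation above the average of all compounds screened plus 3 SD, cutoff fixed separately per campaign, cut at about 7.5% in these data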;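 further: 0% = DMSO wells and 100% = 10 µM SAHA wells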
SR-BI uptake up: activators of SR-BI mediated DiI-HDL uptake, primary screen, ldlA[mSR-BI] CHO cells, DiI fluorescence. 3 h; 100 = double the neutral-control signal. activation, % at 12.5 µM. 320,000 compounds, 0.096% hits. AID 504775, 2011;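 active means mean replicate activation of at least 60% and every replicate at or above 60%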;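 further: 0% = median plate neutral-control signal and 100% = twice that signal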
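System: CHO ldlA[mSR-BI] cells / Medium: HEPES-buffered (25 mM, pH 7.4) F12 plus 0.5% BSA / Probe or stimulus: labelled HDL, 10 µg/mL / Doses: single compound concentration, delivered by pin transfer / Schedule: 3 h, 37 °C / Measured by: DiI fluorescence, bottom read / Measure: cell-associated DiI fluorescence as measure of HDL uptake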
HIF act: HIF pathway transcriptional activators, primary screen, cell-based, U2OS HRE-luciferase, luminescence | U2OS HRE-luciferase reporter; normalized: DMSO 0%, desferrioxamine 100% | activation, % at 7.5 µM (by protocol) | 300,000 compounds, 0.32% hits | AID 1910, 2009;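 active means mean activation of at least 10% of the iron chelator positive control signal, with at least half of replicates also reaching 10%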
SR-BI HDL uptake: inhibitors of SR-BI mediated HDL lipid uptake, primary screen, ldlA[mSR-BI] cells, fluorescence, single point; 320,000 compounds, 0.96% hits; ldlA[mSR-BI] CHO cells, DiI-HDL uptake fluorescence, 3 h; inhibition, % at 12.5 µM; AID 488896, 2010;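 active means mean replicate inhibition of at least 70% and a set share of replicates each scoring 70 or more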;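 further: 0% = median of neutral control wells and 100% = median of positive control wells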
* = called active by the depositor; ? = inconclusive; . = no result given. An excerpt weighted towards active compounds, which were near 3.9% of everything screened.

SMILES | AHR activator | ABCB6 inh MLPCN | FXN GAA850 act | SR-BI uptake up | HIF act | SR-BI HDL uptake
Cc1nc(NC(=O)CSc2nnnn2Cc2ccccc2)sc1C | 65* | 104 | 1 | -1 | 1 | 1
CCc1nnc(NC(=O)CCC(=O)N2CCN(Cc3cc(Cl)ccc3OC)CC2)s1 | 3 | 117 | 1 | -61 | 0 | 61
Cc1ccc2[nH]c3c(=O)n(N)c(C)nc3c2c1 | 48* | 94 | 0 | 19 | 0 | -19
COC(=O)c1cc(-c2ccc(Br)cc2)on1 | -1 | 97 | 2 | 19 | 0 | -19
CC(=O)c1ccc(N=Nc2c(C)[nH]n(-c3ccccc3)c2=O)cc1 | 54* | 95 | 2 | -20 | 0 | 20
COc1ccc(N2C(=O)CC(Nc3cccc([N+](=O)[O-])c3)C2=O)cc1 (centres undefined) | -4 | 97 | 2 | . | -1 | .
Cc1cccn2cc(-c3ccc(Cl)cc3)nc12 | 71* | 94 | 4 | -31 | -3 | 31
O=C(O)c1ccc(-c2sc(Nc3ccccc3)n[n+]2-c2ccccc2)cc1 | 43 | 99 | 0 | 17 | 0 | -17
CC(=O)N1SC(N)=NC1c1ccccc1 (centres undefined) | 1 | 93 | 0 | 13 | -1 | -13
N#Cc1c(N)sc2c1CCCCCC2 | 1 | 109 | 1 | -12 | 0 | 12
C=CCn1c(=N)n(CC(=O)c2ccc(OC)cc2)c2ccccc21 | 67* | 93 | -1 | . | 0 | .
Cn1ncc(Cl)c1C(=O)Nc1nc2ccc(Cl)cc2s1 | 60* | 99 | 3 | -3 | ? | 3
Brc1ccc(Oc2nsnc2N2CCOCC2)cc1 | 56* | 102 | 1 | -37 | 0 | 37
Cc1ccc(Nc2nc(C)nc3c2oc2ccccc23)cc1 | 61* | 98 | 3 | -11 | 1 | 11
CC(C)=CC(=O)OCc1csc(CC(=O)Nc2ccccc2C)n1 | 9 | 92 | -1 | 5 | -1 | -5
CCOc1ccccc1NC(=O)Nc1ccc2c(c1)CCC2 | 78* | 103 | 2 | -67 | 2 | 67
O=C(Nc1nccs1)c1cc(-c2ccccn2)nc2c(Cl)cccc12 | 76* | 102 | 0 | 2 | -4 | -2
c1ccc(CSc2ccc(-c3ccccn3)nn2)cc1 | -9 | 100 | 2 | -1 | 10* | 1
O=C(O)/C=C/c1ccc(S(=O)(=O)NCc2ccco2)cc1 | 1 | 103 | 2 | -4 | 0 | 4
C[C@H](CO)N1C[C@H](C)[C@H](CN(C)S(C)(=O)=O)OCc2ccccc2-c2c(n(C)c3ccccc23)C1=O | . | 96 | 0 | . | . | .
Nc1nnnn1/N=C/c1ccccc1OCc1ccc(Cl)cc1 | 5 | 88 | 0 | -17 | 0 | 17
COc1cccc(CN2CCN(C(=O)c3ccc(-c4ccccc4)cc3)CC2)c1OC | 4 | 97 | 2 | -9 | 0 | 9
CC1=C(C)CC(C(=O)Nc2nc(-c3ccc(F)cc3)c(C)s2)C(C(=O)O)C1 (centres undefined) | 8 | 94 | 3 | -13 | 0 | 13
CC(C)n1c(CNC(=O)c2ccccc2)nc2ccccc21 | 5 | 102 | -1 | -5 | 0 | 5
CS(=O)(=O)c1cccc(NC(=O)c2ccc(Cl)c(Cl)c2)c1 | 23 | 98 | 1 | -83 | 1 | 83*
COc1ccc(Br)c(OC)c1C(=O)NC(=O)Nc1c(F)cccc1F | 6 | 98 | 1 | -16 | 1 | 16

Assay outcomes from PubChem.
